Key:
Format in all cases: ADME
CYP1A2 / CYP1A1 = test: Selectivity ratio of IC50 for CYP1A2 (unknown origin) to IC50 for CYP1A1 (unknown origin); conditions: human; read-out: Ratio IC50
Cytochrome P450 1B1 = molecular target: T1, Cytochrome P450 1B1 (Homo sapiens, UniProt Q16678); test: Inhibition of CYP1B1 (unknown origin)-mediated deethylation of resorufin ethyl ether after 5 mins by spectrofluorimetric analysis
T1 sequence (Q16678 whole entry): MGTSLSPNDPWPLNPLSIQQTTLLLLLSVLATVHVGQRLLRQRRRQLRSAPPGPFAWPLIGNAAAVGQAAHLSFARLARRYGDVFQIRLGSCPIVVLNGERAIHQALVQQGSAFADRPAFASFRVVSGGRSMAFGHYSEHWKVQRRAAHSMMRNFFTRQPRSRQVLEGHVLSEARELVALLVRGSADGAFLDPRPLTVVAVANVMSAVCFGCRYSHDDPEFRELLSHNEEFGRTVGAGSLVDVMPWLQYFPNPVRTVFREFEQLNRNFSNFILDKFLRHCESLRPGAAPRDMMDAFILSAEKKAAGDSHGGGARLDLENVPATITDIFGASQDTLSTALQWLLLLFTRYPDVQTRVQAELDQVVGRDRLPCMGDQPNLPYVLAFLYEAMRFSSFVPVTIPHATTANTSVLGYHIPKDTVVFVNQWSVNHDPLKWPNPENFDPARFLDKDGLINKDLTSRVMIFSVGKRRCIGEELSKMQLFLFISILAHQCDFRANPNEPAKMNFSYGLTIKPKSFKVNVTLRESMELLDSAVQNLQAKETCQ
How it was run: (§1)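 Microsomal P450 (final 5 nM) in 0.1 M potassium phosphate pH 7.6 with MgCl2; resorufin ether or coumarin substrate final 5 μM from DMSO stock; inhibitor added in DMSO, DMSO alone for controls. Reaction started with NADPH regenerating system (NADP+, glucose 6-phosphate, G6P dehydrogenase) at 37 °C; product formation followed fluorimetrically as progress curves.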

Cytochrome P450 2B1 = molecular target: T2, Cytochrome P450 2B1 (Rattus norvegicus, UniProt P00176); test: Inhibition of CYP2B1 (unknown origin)-mediated depentylation of resorufin pentyl ether after 5 mins by spectrofluorimetric analysis; how it was run: as §1
T2 sequence (P00176 whole entry): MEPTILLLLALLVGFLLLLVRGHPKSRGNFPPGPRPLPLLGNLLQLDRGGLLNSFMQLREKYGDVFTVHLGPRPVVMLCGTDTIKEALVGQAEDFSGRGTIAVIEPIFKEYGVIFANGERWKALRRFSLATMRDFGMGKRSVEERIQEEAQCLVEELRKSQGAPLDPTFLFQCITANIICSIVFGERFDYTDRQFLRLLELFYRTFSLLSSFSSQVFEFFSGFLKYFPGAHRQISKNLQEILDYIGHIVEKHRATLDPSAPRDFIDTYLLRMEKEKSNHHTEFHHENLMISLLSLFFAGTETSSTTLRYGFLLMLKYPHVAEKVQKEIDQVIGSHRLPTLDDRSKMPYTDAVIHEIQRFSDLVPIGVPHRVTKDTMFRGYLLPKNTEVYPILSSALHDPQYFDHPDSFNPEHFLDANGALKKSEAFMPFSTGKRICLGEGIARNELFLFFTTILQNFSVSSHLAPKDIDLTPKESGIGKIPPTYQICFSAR

Cytochrome P450 1A1 [1] = molecular target: T3, Cytochrome P450 1A1 (Homo sapiens, UniProt P04798); test: Inhibition of CYP1A1 (unknown origin)-mediated deethylation of resorufin ethyl ether after 5 mins by spectrofluorimetric analysis; how it was run: as §1
T3 sequence (P04798 whole entry): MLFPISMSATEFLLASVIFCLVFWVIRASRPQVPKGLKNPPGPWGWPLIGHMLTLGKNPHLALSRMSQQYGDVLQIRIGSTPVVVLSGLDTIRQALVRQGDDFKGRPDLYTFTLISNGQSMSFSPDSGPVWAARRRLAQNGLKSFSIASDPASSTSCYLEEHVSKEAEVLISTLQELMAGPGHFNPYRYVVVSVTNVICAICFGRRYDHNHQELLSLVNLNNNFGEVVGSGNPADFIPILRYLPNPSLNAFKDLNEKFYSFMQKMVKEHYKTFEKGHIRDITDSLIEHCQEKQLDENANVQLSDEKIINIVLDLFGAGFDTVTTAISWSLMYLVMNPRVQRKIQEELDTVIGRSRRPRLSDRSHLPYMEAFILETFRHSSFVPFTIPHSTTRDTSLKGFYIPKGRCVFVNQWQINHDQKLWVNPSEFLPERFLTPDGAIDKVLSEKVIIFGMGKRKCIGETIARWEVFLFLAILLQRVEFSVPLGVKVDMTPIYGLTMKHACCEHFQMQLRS

Cytochrome P450 1A2 [2] = molecular target: T4, Cytochrome P450 1A2 (Homo sapiens, UniProt P05177); test: Inhibition of CYP1A2 (unknown origin)-mediated demethylation of resorufin methyl ether after 5 mins by spectrofluorimetric analysis; how it was run: as §1
T4 sequence (P05177 whole entry): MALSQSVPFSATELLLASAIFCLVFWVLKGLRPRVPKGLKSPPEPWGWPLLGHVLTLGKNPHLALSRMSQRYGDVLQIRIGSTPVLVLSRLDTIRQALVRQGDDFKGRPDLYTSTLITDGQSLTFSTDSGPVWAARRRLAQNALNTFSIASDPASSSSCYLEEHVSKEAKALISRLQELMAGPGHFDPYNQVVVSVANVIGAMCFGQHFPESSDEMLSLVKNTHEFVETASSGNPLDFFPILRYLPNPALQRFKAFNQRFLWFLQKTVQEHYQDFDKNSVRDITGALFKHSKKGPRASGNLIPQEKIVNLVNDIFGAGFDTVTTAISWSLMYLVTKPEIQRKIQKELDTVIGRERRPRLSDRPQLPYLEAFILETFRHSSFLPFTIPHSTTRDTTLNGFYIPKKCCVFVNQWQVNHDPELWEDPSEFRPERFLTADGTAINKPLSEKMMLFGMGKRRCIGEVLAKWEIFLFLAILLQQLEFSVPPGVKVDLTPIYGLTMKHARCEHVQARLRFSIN

Cytochrome P450 2A6 = molecular target: T5, Cytochrome P450 2A6 (Homo sapiens, UniProt P11509); test: Inhibition of CYP2A6 (unknown origin)-mediated coumarin 7-hydroxylation after 5 mins by spectrofluorimetric analysis; how it was run: as §1
T5 sequence (P11509 whole entry): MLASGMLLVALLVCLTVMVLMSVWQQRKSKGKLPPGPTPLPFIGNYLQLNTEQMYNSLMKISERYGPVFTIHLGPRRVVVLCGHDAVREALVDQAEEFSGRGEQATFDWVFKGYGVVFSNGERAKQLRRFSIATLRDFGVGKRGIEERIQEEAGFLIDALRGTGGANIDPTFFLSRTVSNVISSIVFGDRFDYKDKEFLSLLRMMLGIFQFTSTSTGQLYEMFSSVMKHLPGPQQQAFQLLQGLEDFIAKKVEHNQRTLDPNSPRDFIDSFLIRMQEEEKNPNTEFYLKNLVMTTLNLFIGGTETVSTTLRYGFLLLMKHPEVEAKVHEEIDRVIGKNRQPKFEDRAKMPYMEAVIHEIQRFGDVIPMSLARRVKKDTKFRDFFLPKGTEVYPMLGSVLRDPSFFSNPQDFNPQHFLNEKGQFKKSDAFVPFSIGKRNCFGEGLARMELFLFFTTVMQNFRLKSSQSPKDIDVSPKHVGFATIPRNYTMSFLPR

Cytochrome P450 1A2 [3] = molecular target: T4, Cytochrome P450 1A2; test: (§2) Irreversible inhibition of CYP1A2 (unknown origin)-mediated demethylation of resorufin methyl ether after 5 mins by spectrofluorimetric analysis
CYP1A2 = molecular target: T6, CYP1A2 (Homo sapiens, UniProt P05177); test: as §2; conditions: human, probe resorufin methyl ether
T6 sequence (P05177 whole entry): T4 sequence (P05177 whole entry)

Cytochrome P450 1A1 [4] = molecular target: T3, Cytochrome P450 1A1; test: (§3) Irreversible inhibition of CYP1A1 (unknown origin)-mediated deethylation of resorufin ethyl ether after 5 mins by spectrofluorimetric analysis
CYP1A1 = molecular target: T7, CYP1A1 (Homo sapiens, UniProt P04798); test: as §3; conditions: human, probe resorufin ethyl ether
T7 sequence (P04798 whole entry): T3 sequence (P04798 whole entry)

Cytochrome P450 1A2 [5] = molecular target: T4, Cytochrome P450 1A2; test: Inhibition of CYP1A2 (unknown origin)-mediated demethylation of resorufin methyl ether at 0.1 uM after 5 mins by spectrofluorimetric analysis
How it was run: (§4)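 Fluorimetric dealkylation of resorufin ether (ethyl for 1A1/1B1, methyl for 1A2) by microsomal P450 (final 5 nM), substrate final 5 μM, in 0.1 M potassium phosphate pH 7.6 with MgCl2 at 37 °C. Reaction started with NADPH regenerating system. Test compound at 0.1 μM in DMSO; activity compared with DMSO-only control.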

CYP1B1 over CYP1A2 = test: Selectivity ratio for CYP1B1 (unknown origin) over CYP1A2 (unknown origin); conditions: human
How it was run: (§5)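 Ratio of IC50 values from fluorimetric dealkylation assays: resorufin ethyl ether deethylation (1A1, 1B1), resorufin methyl ether demethylation (1A2). Microsomal P450 5 nM final, substrate 5 μM final, 0.1 M potassium phosphate pH 7.6 with MgCl2, NADPH-regenerating system, 37 °C. Inhibitor 0.1–100 μM in DMSO. IC50s from progress curves, three independent experiments.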

CYP1B1 = molecular target: T8, CYP1B1 (Homo sapiens, UniProt Q16678); test: Inhibition of CYP1B1 (unknown origin) dealkylation activity at 0.1 uM after 5 mins by spectrofluorimetric analysis relative to control; how it was run: as §4
T8 sequence (Q16678 whole entry): T1 sequence (Q16678 whole entry)

CYP1B1 over CYP1A1 = test: Selectivity ratio for CYP1B1 (unknown origin) over CYP1A1 (unknown origin); conditions: human; how it was run: as §5
Cytochrome P450 1A1 [6] = molecular target: T3, Cytochrome P450 1A1; test: Inhibition of CYP1A1 (unknown origin)-mediated deethylation of resorufin ethyl ether at 0.1 uM after 5 mins by spectrofluorimetric analysis; how it was run: as §4

Row | SMILES | inhibition (INH) (Cytochrome P450 1B1) | IC50 (Cytochrome P450 2B1) [µM] | IC50 (Cytochrome P450 1A1 [1]) [µM] | IC50 (Cytochrome P450 1A2 [2]) [µM] | IC50 (Cytochrome P450 2A6) [µM] | other results
1 | O=c1cc(-c2ccccc2)oc2ccc3c(c12)OCC=C3 | Active | > 25 | 0.32 | 1.13 | > 25 | selectivity ratio (CYP1A2 / CYP1A1): 3.5
2 | O=c1cc(-c2ccccc2)oc2ccc3c(c12)C=CCO3 | Active | > 25 | 0.15 | 0.76 | > 25 | selectivity ratio (CYP1A2 / CYP1A1): 5
3 | O=c1cc(-c2ccccc2)oc2c3c(ccc12)OCC=C3 | Active | > 25 | 0.27 |  | > 25 | 
4 | O=c1cc(-c2ccc3c(c2)C=CCO3)oc2ccccc12 | Active | 6.62 |  |  | > 25 | 
5 | C#CCOc1cc(O)c2c(=O)cc(-c3ccccc3)oc2c1 | Active | > 25 | 0.35 | 0.089 | > 25 | 
6 | O=c1cc(-c2ccccc2)oc2c3c(cc(O)c12)OCC=C3 | Active | > 25 | 0.11 |  | > 25 | 
7 | O=c1cc(-c2ccccc2)oc2cc3c(c(O)c12)C=CCO3 | Active | > 25 |  |  | > 25 | 
8 | C#CCOc1cccc(-c2cc(=O)c3c(O)cccc3o2)c1 | Active | 4.08 |  |  | > 25 | Ki (Cytochrome P450 1A2 [3]): 0.071 µM; kinact at 5 min (CYP1A2): 0.000367 s⁻¹; Ki (Cytochrome P450 1A1 [4]): 0.13 µM; kinact at 5 min (CYP1A1): 0.00317 s⁻¹
9 | O=c1cc(-c2cccc3c2C=CCO3)oc2cccc(O)c12 | Active | > 25 |  |  | > 25 | 
10 | O=c1cc(-c2ccc3c(c2)OCC=C3)oc2cccc(O)c12 | Active | > 25 |  |  | > 25 | 
11 | C#CCOc1ccc(-c2cc(=O)c3c(O)cccc3o2)cc1 | Active | > 25 |  | > 20 | > 25 | inhibition (INH) (Cytochrome P450 1A2 [5]): Not Active; selectivity ratio (CYP1B1 over CYP1A2): > 250; inhibition at 5 min, 0.1 µM (CYP1B1): 50%; selectivity ratio (CYP1B1 over CYP1A1): 100; inhibition (INH) (Cytochrome P450 1A1 [6]): Not Active
12 | O=c1cc(-c2ccc3c(c2)C=CCO3)oc2cccc(O)c12 | Active | > 25 |  |  | > 25 | 
13 | C#CCOc1ccc(-c2cc(=O)c3c(ccc4ccccc43)o2)cc1 |  |  | 0.041 | 0.6 |  | selectivity ratio (CYP1A2 / CYP1A1): 5
14 | O=c1cc(-c2cccc3c2C=CCO3)oc2ccccc12 [2'H,4H-[2,5'-BICHROMEN]-4-ONE] | Active | 7.12 |  |  | > 25 | 
15 | O=c1cc(-c2cccc3c2OCC=C3)oc2ccccc12 [2'H,4H-[2,8'-BICHROMEN]-4-ONE] | Active | 6.29 |  |  | > 25 | 
16 | O=c1cc(-c2ccccc2)oc2c1ccc1ccccc12 [ALPHA-NAPHTHOFLAVONE] | Active | 13 | 0.043 |  | > 25 | 
17 | O=c1cc(-c2ccccc2)oc2ccc3ccccc3c12 [BETA-NAPHTHOFLAVONE] | Active | > 25 | 0.054 | 0.47 | > 25 | selectivity ratio (CYP1A2 / CYP1A1): 5
18 | O=c1cc(-c2ccccc2)oc2cc(O)cc(O)c12 [CHRYSIN] | Active | > 25 |  |  | > 25 | 
